Series [1] in a line: Cytotoxicity against MDCK2 cells expressing human NPC1L1 dosed with micelles after 1 hr. More on the design: species or system Canis lupus familiaris. Conditions: dog, mdck-ii. The essentials:
(§1)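 MDCKII cells (wild type or stably expressing hNPC1L1, G418-maintained) seeded at 2 × 10^5 cells/mL 24 h ahead in DMEM/10% FCS. Cells exposed for 1 h, then viability read by MTT assay.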

The nature of series [2]: Cytotoxicity against MDCK2 cells dosed with micelles after 1 hr. More on the design: species or system Canis lupus familiaris. Conditions: dog, mdck-ii. The method, boiled down:
as §1

For series [3], the target named is T1, NPC1-like intracellular cholesterol transporter 1 (Homo sapiens) (UniProt Q9UHC9).
T1 sequence (whole entry): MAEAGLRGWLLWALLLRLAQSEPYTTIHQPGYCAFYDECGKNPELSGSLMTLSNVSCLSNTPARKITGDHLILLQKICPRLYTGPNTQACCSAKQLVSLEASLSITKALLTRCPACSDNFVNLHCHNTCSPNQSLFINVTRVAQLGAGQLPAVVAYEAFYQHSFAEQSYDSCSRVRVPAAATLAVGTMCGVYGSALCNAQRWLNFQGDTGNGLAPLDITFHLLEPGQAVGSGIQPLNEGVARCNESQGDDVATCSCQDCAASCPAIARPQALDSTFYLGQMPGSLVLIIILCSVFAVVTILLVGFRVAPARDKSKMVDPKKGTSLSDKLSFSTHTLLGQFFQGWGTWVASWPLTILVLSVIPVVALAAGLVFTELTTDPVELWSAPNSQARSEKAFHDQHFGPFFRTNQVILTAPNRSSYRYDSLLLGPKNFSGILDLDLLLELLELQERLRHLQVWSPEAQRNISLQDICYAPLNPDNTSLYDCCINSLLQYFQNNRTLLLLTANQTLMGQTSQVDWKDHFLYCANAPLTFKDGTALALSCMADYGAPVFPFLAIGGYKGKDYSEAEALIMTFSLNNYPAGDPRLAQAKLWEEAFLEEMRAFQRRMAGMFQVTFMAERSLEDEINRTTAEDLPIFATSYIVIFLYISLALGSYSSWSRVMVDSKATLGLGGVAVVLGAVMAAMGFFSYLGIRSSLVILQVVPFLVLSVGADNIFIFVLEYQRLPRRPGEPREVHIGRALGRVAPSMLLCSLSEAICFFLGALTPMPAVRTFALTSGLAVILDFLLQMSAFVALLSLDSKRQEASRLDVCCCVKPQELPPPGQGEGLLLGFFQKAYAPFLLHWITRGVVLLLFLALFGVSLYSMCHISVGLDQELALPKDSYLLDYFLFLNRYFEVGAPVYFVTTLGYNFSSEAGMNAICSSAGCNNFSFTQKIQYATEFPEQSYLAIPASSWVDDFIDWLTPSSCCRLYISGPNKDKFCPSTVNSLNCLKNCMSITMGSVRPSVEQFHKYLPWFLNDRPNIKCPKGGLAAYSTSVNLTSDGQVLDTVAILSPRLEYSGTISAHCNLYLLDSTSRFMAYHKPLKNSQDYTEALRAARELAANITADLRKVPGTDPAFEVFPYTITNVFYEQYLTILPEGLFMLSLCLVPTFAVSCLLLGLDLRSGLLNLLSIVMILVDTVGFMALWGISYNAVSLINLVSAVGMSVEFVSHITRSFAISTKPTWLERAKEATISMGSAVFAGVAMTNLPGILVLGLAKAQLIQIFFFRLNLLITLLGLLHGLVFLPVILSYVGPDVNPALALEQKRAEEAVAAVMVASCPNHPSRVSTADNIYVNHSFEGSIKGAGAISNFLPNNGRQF
As to the kind of experiment: Inhibition of human NPC1L1 transfected in MDCK2 cells assessed as [3H]cholesterol uptake at 60 uM after 1 hr by liquid scintillation counting analysis. Format: cell-based. Conditions: MDCK-II. The method, boiled down: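 hNPC1L1/MDCKII cells were seeded in DMEM with 5% LPDS 24 h before treatment, then PBS-washed. Cells were exposed for 1 h to micellar medium carrying [3H]cholesterol (0.18 μCi/mL) plus compound (0–200 μM). They were washed with ice-cold 0.2% fatty acid-free BSA and lysed, and lysate counted by scintillation. Counts were normalised to protein (CPM/mg) and expressed as % inhibition versus untreated cells. Duplicates, three independent experiments.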

As for `O=C(Cc1ccccc1)N[C@H]1C(=O)N(c2ccc(F)cc2)[C@@H]1c1ccc(O)cc1`, the Activity entry in series [1] and in series [2] was “Non-toxic” in each case.
As to `O=C(N[C@H]1C(=O)N(c2ccc(F)cc2)[C@@H]1c1ccc(O)cc1)c1ccccc1`, the inhibition (commonly the relative decrease from the control value, in per cent) in series [3] was determined as 60%. Also, the Activity result in series [1] and in series [2] was “Non-toxic” throughout.
Consider `O=C1[C@H](CC[C@H](O)c2ccc(F)cc2)[C@@H](c2ccc(O)cc2)N1c1ccc(F)cc1` [EZETIMIBE], for which, in series [3], the inhibition was determined as 40%. The Activity result in series [1] and in series [2] was “Non-toxic” throughout.
As to `O=C(N[C@H]1C(=O)N(c2ccc(F)cc2)[C@@H]1c1ccc(O)cc1)c1ccc(F)cc1`, the inhibition in series [3] worked out at 60%. Also, the Activity entry in series [1] and in series [2] was “Non-toxic” in each case.
For `O=C(Cc1ccc(F)cc1)N[C@H]1C(=O)N(c2ccc(F)cc2)[C@@H]1c1ccc(O)cc1`, the Activity result in series [1] and in series [2] was “Non-toxic” in each case.
Turning to `O=C(/C=C/c1ccccc1)N[C@H]1C(=O)N(c2ccc(F)cc2)[C@@H]1c1ccc(O)cc1`, the Activity result in series [1] and in series [2] was “Non-toxic” in each case.
For `O=C(/C=C/c1ccc(F)cc1)N[C@H]1C(=O)N(c2ccc(F)cc2)[C@@H]1c1ccc(O)cc1`, the Activity result in series [1] and in series [2] was “Non-toxic” in each case.
